These results are taken from paper PMC6427047 (Cell chemical biology, 2017).

The subject of one test is 8 selected kinases. The experiment in a line: Immunoblot validation of kinase degradation in MOLM-14 cells. The settings on record: pretreatment then 4-hour co-treatment with TL12-186. In kind it is cell-based, Human. An outline of the steps: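 MOLM-14 cells were exposed to test compound for 4 h, then lysed. Lysates were cleared by max-speed centrifugation at 4°C for 10 min. Protein was quantified by BCA and normalized. Samples were mixed with LDS sample buffer containing fresh 10% 2-mercaptoethanol and immunoblotted for the target kinases.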

Test [1] deals with WT and CRBN−/− MOLM-14 and MOLT-4 cells. Description: 2-day proliferation assays, WT and CRBN−/− cells. In kind it is cell-based, Human. The settings on record: CRBN−/− MOLM-14 and MOLT-4, 2-day.
The target of a further test is T1, FLT3 (Homo sapiens, UniProt P36888).
T1 sequence (P36888 610-943 limits assumed): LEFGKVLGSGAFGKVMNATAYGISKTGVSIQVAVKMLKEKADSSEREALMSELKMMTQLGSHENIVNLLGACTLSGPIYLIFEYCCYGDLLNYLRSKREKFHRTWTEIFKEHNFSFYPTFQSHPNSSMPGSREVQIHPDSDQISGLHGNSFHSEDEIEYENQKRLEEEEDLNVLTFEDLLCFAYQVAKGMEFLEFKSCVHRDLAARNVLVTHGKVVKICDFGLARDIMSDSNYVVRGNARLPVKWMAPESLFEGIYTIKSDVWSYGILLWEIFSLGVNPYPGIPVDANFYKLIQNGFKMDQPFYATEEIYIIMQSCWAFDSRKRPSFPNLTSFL
The experiment in a line: Immunoblot in MOLM-14 cells. In kind it is cell-based.

Structures are written as SMILES.

Take `Nc1cccc2c1C(=O)N(C1CCC(=O)NC1=O)C2=O` (centres unmarked) [pomalidomide]: the “effect of 4-hour pretreatment on TL12-186-induced kinase degradation” value (from here on “effect of 4-hour pretreatment”) in the test with 8 selected kinases is recorded as “reverse the degradation effect of TL12-186”. For the compound `CC(C)S(=O)(=O)c1ccccc1Nc1nc(Nc2ccc(N3CCC(N4CCN(C)CC4)CC3)cc2)ncc1Cl` [TL13-87], the “inhibition of cellular proliferation in CRBN−/− cells” value in test [1] is on record as “more potent inhibition of cellular proliferation relative to the degrader molecules”.

`NS(=O)(=O)OC[C@@H]1C[C@@H](n2ccc3c(N[C@H]4CCc5ccccc54)ncnc32)C[C@@H]1O` [MLN4924]: in the test on 8 selected kinases, the “effect of 4-hour pretreatment” value is listed as “reverse the degradation effect of TL12-186”. Turning to `CCN(CC)CCCC(C)Nc1ccnc2cc(Cl)ccc12` (centres unmarked) [chloroquine], at FLT3, the “rescue of TL12-186-induced FLT3 degradation by autophagy inhibition” value is recorded as “cannot significantly rescue the degradation of FLT3”.

For `CC(C)C[C@H](NC(=O)[C@H](CCc1ccccc1)NC(=O)CN1CCOCC1)C(=O)N[C@@H](Cc1ccccc1)C(=O)N[C@@H](CC(C)C)C(=O)[C@@]1(C)CO1` [carfilzomib], the “effect of 4-hour pretreatment” value in the test with 8 selected kinases is on record as “reverse the degradation effect of TL12-186”.
